The source of these data is ChEMBL document CHEMBL1154487, “Synthesis, chemical and biological studies on new Fe(3+)-glycosilated beta-diketo complexes for the treatment of iron deficiency” (Eur J Med Chem, 2008).

Activity calls are given as the source filed them. No cut-off for these calls is given here.

A word on the half-life: it is the time in which the quantity being followed falls by half. As usually defined, the pKa is the pH at which an ionisable group is half protonated. As a reminder, the logP is the decadic logarithm of the partition coefficient of the neutral form, usually between octanol and water. One may read the IC50 as the point on the concentration scale where inhibition reaches its midpoint.

A short description of data set [1]: Cytotoxicity against african green monkey Vero cells at 800 uM. It counts as cell-based. As to conditions: chlorocebus sabaeus, read-out: INH. The essentials: (§1)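 Vero cells (African green monkey kidney) were grown in MEM with 10% heat-inactivated FCS at 37 °C in 5% CO2. Cells were seeded at 4×10^4 cells/well and grown 72 h with a range of compound concentrations. They were then methanol-fixed, stained with crystal violet, and the dye was extracted into acidic isopropanol and read at 540 nm. Survival is % of untreated control, mean ± SD of 3 experiments, each in triplicate.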

Data set [2] is described as follows: Chemical stability in phosphate buffer at pH 7. The class given is physicochemical. The essentials:
(§2)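 The ligand was held at 5×10−5 M in 10−2 M phosphate buffer, pH 7, at 37 °C and constant ionic strength. Degradation was followed as the change in absorbance at 345 nm. First-order kinetics were taken from ln(At/A0) versus time.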

Data set [3] in a line: Protonation constant, pKa by spectrophotometric method. It counts as physicochemical. The essentials:
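Aqueous ligand solutions (2.5×10−5 M) were titrated spectrophotometrically, adjusting pH from 1 to 11 with concentrated NaOH or HCl. The UV absorbance maximum (320–365 nm) was followed versus pH. Protonation constants were computed from the spectral data.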

Data set [4] in a line: Amount of free iron in Fe3+/ligand system at pH 2. As to conditions: buffer.
A short description of data set [5]: Chemical stability in phosphate buffer at pH 7 after 8 hrs. It counts as physicochemical. The essentials:
as §2

The nature of data set [6]: Octanol-water partition coefficient, log P after 4 hrs by shake flask method. It counts as physicochemical. Put shortly: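 Shake-flask method at pH 7.0 (phosphate buffer). Water presaturated with n-octanol was mixed with the ligand or the Fe:L 1:3 system (10−4 M stock) and shaken at 37 °C for 4 h. After phase separation, aqueous concentration was measured spectrophotometrically. Log P is the log of the octanol/water concentration ratio.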

Data set [7] has as its system Vero. In words: Cytotoxicity against african green monkey Vero cells at 400 uM. It counts as cell-based. To be noted: chlorocebus sabaeus. The essentials: as §1
Data set [8] can be described thus: Protonation constant, pKa by potentiometric method. The class given is physicochemical. The essentials: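 Potentiometric titration of 3×10−3 M ligand in water at 25.0 °C, ionic strength 0.1 M (NaNO3), under nitrogen. The titrant was 1×10−2 M NaOH, over pH 2–10, with 600–720 s per point. At least 10 titrations of 40 points each were run, and constants were refined by least squares.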

In data set [9] the test system is Liver microsomes. Kind of data set: Antioxidant activity against ferric ion (Fe3+-ADP)-induced lipid peroxidation in rat liver microsomes. To be noted: Microsome. A general note: Microsomes from liver hold many membrane-bound enzymes, among them those of drug oxidation.
Data set [10] can be described thus: Cytotoxicity against african green monkey Vero cells at 10 uM. The class given is cell-based. As to conditions: chlorocebus sabaeus, read-out: INH.
The nature of data set [11]: Cytotoxicity against african green monkey Vero cells at 5 uM. The class given is cell-based. As to conditions: chlorocebus sabaeus, read-out: INH.
Data set [12] in a line: Chemical stability in phosphate buffer at pH 7 after 1 hr. To be noted: pH 7, 1 h. The class given is physicochemical.
Data set [13] can be described thus: Cytotoxicity against african green monkey Vero cells at 600 uM. As to conditions: chlorocebus sabaeus, read-out: INH. It counts as cell-based. Put shortly: as §1
Data set [14] deals with Liver microsomes. Kind of data set: Antioxidant activity against ferric ion (Fe3+-ADP)-induced lipid peroxidation in rat liver microsomes after 30 mins. As to conditions: Microsome.
Data set [15] deals with Vero. Kind of data set: Cytotoxicity against african green monkey Vero cells. As to conditions: Chlorocebus sabaeus. The class given is cell-based. Put shortly:
as §1

With `CC(=O)/C=C(O)/C=C/c1ccc(O[C@@H]2O[C@H](CO)[C@@H](O)[C@H](O)[C@H]2O)c(O)c1`, in data set [1], the cytotoxicity at 800 µM was determined as 20%. Also, the half-life in data set [2] was above 100 h. For the same compound, the pKa in [3] and in data set [8] was 8.03 each time. Besides, the Activity in [4] was determined as 20%; with Vero [7] it was 10%. Further, the Degradation % at 8 h in data set [5] was below 10%. Moreover, the logP at 4 h in data set [6] is 0.32. Also, the outcome in the data set on Liver microsomes [9] was inactive.

Turning to `COc1cc(/C=C/C(=O)CC(=O)/C=C/c2ccc(O)c(OC)c2)ccc1O` [CURCUMIN], the half-life in data set [2] came out at 0.167 h. Further, the cytotoxicity at 10 µM in [10] was found to be 20%. Also, the cytotoxicity at 5 µM in data set [11] is 10%. Also, in data set [12], the Stability result was “Unstable”.

In [4], `O=C(O)[C@H](O)[C@@H](O)[C@H](O)[C@H](O)CO` [GLUCONIC ACID] returned an Activity of 60%.

Take `CC(=O)/C=C(O)/C=C/c1ccc(O[C@@H]2O[C@H](CO)[C@@H](O)[C@H](O)[C@H]2O)cc1`: the cytotoxicity at 800 µM in [1] was 40%. Also, the half-life in [2] was above 100 h. Further, the pKa in data set [3] came out at 9.22; in data set [8], 9.26. Moreover, the cytotoxicity at 600 µM in [13] came out at 2%. In data set [4], this compound showed an Activity of 30%. Further, the Degradation % at 8 h in data set [5] is below 10%. For the same compound, the logP at 4 h in data set [6] worked out at 0.39. Also, the outcome with Liver microsomes [9] was inactive.

As to `COc1cc(/C=C/C(O)=C/C(C)=O)ccc1O[C@@H]1O[C@H](CO)[C@@H](O)[C@H](O)[C@H]1O`, in [1], the cytotoxicity at 800 µM was 65%. Besides, the half-life in data set [2] was above 100 h. In the data set on Liver microsomes [14], the outcome was Active. The pKa in [3] stood at 8.73; in data set [8] it was 8.75. Further, the cytotoxicity at 600 µM in data set [13] stood at 40%. The Activity in data set [4] is reported as 40%. Further, in [5], the Degradation % at 8 h was below 10%. In the data set with Vero [15], this compound came in with an IC50 of 700 µM. The compound further had a logP at 4 h in data set [6] of 0.13.
